From ChEMBL document CHEMBL4732237, “Discovery of 4-alkoxy-2-aryl-6,7-dimethoxyquinolines as a new class of topoisomerase I inhibitors endowed with potent in vitro anticancer activity” (2021)

How the values were obtained:
Assay type in all cases: functional
Settings in all cases: read-out: GI
HL-60(TB) = assay: Growth inhibition of human HL-60(TB) cells at 10 uM incubated for 48 hrs by sulforhodamine B assay relative to control
Procedure, shortened: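 NCI-60 one-dose screen: same culture, 48 h drug exposure and SRB read-out. Reported as percent growth relative to no-drug control and to time-zero cell number; 0–100 means growth inhibition, below 0 means lethality.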

MOLT-4 = assay: Growth inhibition of human MOLT-4 cells at 10 uM incubated for 48 hrs by sulforhodamine B assay relative to control
Procedure, shortened: (§1)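 NCI one-dose screen. Cells grown in RPMI 1640 with 5% FBS and 2 mM L-glutamine, plated and incubated 24 h at 37 °C, 5% CO2. DMSO-dissolved drug added, then 48 h further incubation. Adherent cells fixed with cold TCA, suspension cells fixed after settling. Stained with 0.4% SRB, absorbance read at 515 nm. Reported as percent growth relative to no-drug control and time-zero cell number.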

SR = assay: Growth inhibition of human SR cells at 10 uM incubated for 48 hrs by sulforhodamine B assay relative to control; procedure, shortened: as §1
HOP-62 = assay: Growth inhibition of human HOP-62 cells at 10 uM incubated for 48 hrs by sulforhodamine B assay relative to control
Procedure, shortened: (§2)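 NCI-60 single-dose screen. Cells were grown in RPMI 1640 with 5% FBS and 2 mM L-glutamine and plated 24 h before drug addition. Compound was added at one concentration in DMSO-derived medium and incubated for 48 h at 37 °C in 5% CO2. Read-out was SRB protein stain at 515 nm. Result is percent growth versus the no-drug control and the time-zero cell count; values below 0 indicate lethality.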

HOP-92 = assay: Growth inhibition of human HOP-92 cells at 10 uM incubated for 48 hrs by sulforhodamine B assay relative to control; procedure, shortened: as §2
NCI-H23 = assay: Growth inhibition of human NCI-H23 cells at 10 uM incubated for 48 hrs by sulforhodamine B assay relative to control; procedure, shortened: as §1
NCI-H322M = assay: Growth inhibition of human NCI-H322M cells at 10 uM incubated for 48 hrs by sulforhodamine B assay relative to control; procedure, shortened: as §1
NCI-H460 = assay: Growth inhibition of human NCI-H460 cells at 10 uM incubated for 48 hrs by sulforhodamine B assay relative to control; procedure, shortened: as §1
COLO 205 = assay: Growth inhibition of human COLO 205 cells at 10 uM incubated for 48 hrs by sulforhodamine B assay relative to control; procedure, shortened: as §2
KM12 = assay: Growth inhibition of human KM12 cells at 10 uM incubated for 48 hrs by sulforhodamine B assay relative to control; procedure, shortened: as §2
SW-620 = assay: Growth inhibition of human SW-620 cells at 10 uM incubated for 48 hrs by sulforhodamine B assay relative to control
Procedure, shortened: (§3)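 NCI one-dose screen across a 59-line panel. Cells were grown in RPMI 1640 with 5% FBS and 2 mM L-glutamine, plated and pre-incubated 24 h, then exposed to drug for 48 h at 37 °C, 5% CO2. Adherent cells were fixed with cold TCA (10% final), stained with 0.4% SRB in 1% acetic acid and read at 515 nm. Result is percent growth relative to no-drug control and time-zero cell count.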

SF-295 = assay: Growth inhibition of human SF-295 cells at 10 uM incubated for 48 hrs by sulforhodamine B assay relative to control; procedure, shortened: as §1
SNB-19 = assay: Growth inhibition of human SNB-19 cells at 10 uM incubated for 48 hrs by sulforhodamine B assay relative to control; procedure, shortened: as §1
U-251 = assay: Growth inhibition of human U-251 cells at 10 uM incubated for 48 hrs by sulforhodamine B assay relative to control; procedure, shortened: as §3
LOX IMVI = assay: Growth inhibition of human LOX IMVI cells at 10 uM incubated for 48 hrs by sulforhodamine B assay relative to control; procedure, shortened: as §2
M14 = assay: Growth inhibition of human M14 cells at 10 uM incubated for 48 hrs by sulforhodamine B assay relative to control; procedure, shortened: as §2
MDA-MB-435 = assay: Growth inhibition of human MDA-MB-435 cells at 10 uM incubated for 48 hrs by sulforhodamine B assay relative to control; procedure, shortened: as §2
SK-MEL-2 = assay: Growth inhibition of human SK-MEL-2 cells at 10 uM incubated for 48 hrs by sulforhodamine B assay relative to control; procedure, shortened: as §1
SK-MEL-28 = assay: Growth inhibition of human SK-MEL-28 cells at 10 uM incubated for 48 hrs by sulforhodamine B assay relative to control; procedure, shortened: as §1
UACC-257 = assay: Growth inhibition of human UACC-257 cells at 10 uM incubated for 48 hrs by sulforhodamine B assay relative to control; procedure, shortened: as §3
UACC-62 = assay: Growth inhibition of human UACC-62 cells at 10 uM incubated for 48 hrs by sulforhodamine B assay relative to control; procedure, shortened: as §3
IGROV-1 = assay: Growth inhibition of human IGROV-1 cells at 10 uM incubated for 48 hrs by sulforhodamine B assay relative to control; procedure, shortened: as §2
OVCAR-3 = assay: Growth inhibition of human OVCAR-3 cells at 10 uM incubated for 48 hrs by sulforhodamine B assay relative to control; procedure, shortened: as §1
OVCAR-4 = assay: Growth inhibition of human OVCAR-4 cells at 10 uM incubated for 48 hrs by sulforhodamine B assay relative to control; procedure, shortened: as §1
NCI/ADR-RES = assay: Growth inhibition of human NCI/ADR-RES cells at 10 uM incubated for 48 hrs by sulforhodamine B assay relative to control; procedure, shortened: as §1
SK-OV-3 = assay: Growth inhibition of human SK-OV-3 cells at 10 uM incubated for 48 hrs by sulforhodamine B assay relative to control; procedure, shortened: as §1
RXF 393 = assay: Growth inhibition of human RXF 393 cells at 10 uM incubated for 48 hrs by sulforhodamine B assay relative to control; procedure, shortened: as §1
SN12C = assay: Growth inhibition of human SN12C cells at 10 uM incubated for 48 hrs by sulforhodamine B assay relative to control; procedure, shortened: as §1
TK-10 = assay: Growth inhibition of human TK-10 cells at 10 uM incubated for 48 hrs by sulforhodamine B assay relative to control; procedure, shortened: as §3
PC-3 = assay: Growth inhibition of human PC-3 cells at 10 uM incubated for 48 hrs by sulforhodamine B assay relative to control; procedure, shortened: as §1
MCF7 = assay: Growth inhibition of human MCF7 cells at 10 uM incubated for 48 hrs by sulforhodamine B assay relative to control; procedure, shortened: as §2
MDA-MB-231 = assay: Growth inhibition of human MDA-MB-231 cells at 10 uM incubated for 48 hrs by sulforhodamine B assay relative to control; procedure, shortened: as §2
Hs-578T = assay: Growth inhibition of human HS-578T cells at 10 uM incubated for 48 hrs by sulforhodamine B assay relative to control; procedure, shortened: as §2
BT-549 = assay: Growth inhibition of human BT-549 cells at 10 uM incubated for 48 hrs by sulforhodamine B assay relative to control; procedure, shortened: as §2
T47D = assay: Growth inhibition of human T47D cells at 10 uM incubated for 48 hrs by sulforhodamine B assay relative to control; procedure, shortened: as §3
MDA-MB-468 = assay: Growth inhibition of human MDA-MB-468 cells at 10 uM incubated for 48 hrs by sulforhodamine B assay relative to control; procedure, shortened: as §2

SMILES | inhibition of growth at 10 µM (HL-60(TB)) [%] | inhibition of growth at 10 µM (MOLT-4) [%] | inhibition of growth at 10 µM (SR) [%] | inhibition of growth at 10 µM (HOP-62) [%] | inhibition of growth at 10 µM (HOP-92) [%] | inhibition of growth at 10 µM (NCI-H23) [%] | inhibition of growth at 10 µM (NCI-H322M) [%] | inhibition of growth at 10 µM (NCI-H460) [%] | inhibition of growth at 10 µM (COLO 205) [%] | inhibition of growth at 10 µM (KM12) [%] | inhibition of growth at 10 µM (SW-620) [%] | inhibition of growth at 10 µM (SF-295) [%] | inhibition of growth at 10 µM (SNB-19) [%] | inhibition of growth at 10 µM (U-251) [%] | inhibition of growth at 10 µM (LOX IMVI) [%] | inhibition of growth at 10 µM (M14) [%] | inhibition of growth at 10 µM (MDA-MB-435) [%] | inhibition of growth at 10 µM (SK-MEL-2) [%] | inhibition of growth at 10 µM (SK-MEL-28) [%] | inhibition of growth at 10 µM (UACC-257) [%] | other results
COc1cc2nc(-c3ccco3)cc(OCCCN3CCC(O)CC3)c2cc1OC | 46 | 46 | 46 | 46 | 46 | 46 | 46 | 46 | 46 | 46 | 46 | 46 | 46 | 46 | 46 | 46 | 46 | 46 | 46 | 46 | inhibition of growth at 10 µM (UACC-62): 46%; inhibition of growth at 10 µM (IGROV-1): 46%; inhibition of growth at 10 µM (OVCAR-3): 46%; inhibition of growth at 10 µM (OVCAR-4): 46%; inhibition of growth at 10 µM (NCI/ADR-RES): 46%; inhibition of growth at 10 µM (SK-OV-3): 46%; inhibition of growth at 10 µM (RXF 393): 46%; inhibition of growth at 10 µM (SN12C): 46%; inhibition of growth at 10 µM (TK-10): 46%; inhibition of growth at 10 µM (PC-3): 46%; inhibition of growth at 10 µM (MCF7): 46%; inhibition of growth at 10 µM (MDA-MB-231): 46%; inhibition of growth at 10 µM (Hs-578T): 46%; inhibition of growth at 10 µM (BT-549): 46%; inhibition of growth at 10 µM (T47D): 46%; inhibition of growth at 10 µM (MDA-MB-468): 46%
COc1cc2nc(-c3ccc(Cl)cc3)cc(OCCN3CCCCC3)c2cc1OC | 3 | 3 | 3 | 3 | 3 | 3 | 3 | 3 | 3 | 3 | 3 | 3 | 3 | 3 | 3 | 3 | 3 | 3 | 3 | 3 | inhibition of growth at 10 µM (UACC-62): 3%; inhibition of growth at 10 µM (IGROV-1): 3%; inhibition of growth at 10 µM (OVCAR-3): 3%; inhibition of growth at 10 µM (OVCAR-4): 3%; inhibition of growth at 10 µM (NCI/ADR-RES): 3%; inhibition of growth at 10 µM (SK-OV-3): 3%; inhibition of growth at 10 µM (RXF 393): 3%; inhibition of growth at 10 µM (SN12C): 3%; inhibition of growth at 10 µM (TK-10): 3%; inhibition of growth at 10 µM (PC-3): 3%; inhibition of growth at 10 µM (MCF7): 3%; inhibition of growth at 10 µM (MDA-MB-231): 3%; inhibition of growth at 10 µM (Hs-578T): 3%; inhibition of growth at 10 µM (BT-549): 3%; inhibition of growth at 10 µM (T47D): 3%; inhibition of growth at 10 µM (MDA-MB-468): 3%
COc1cc2nc(-c3cccs3)cc(OCCCN3CCC(O)CC3)c2cc1OC | 20 | 20 | 20 | 20 | 20 | 20 | 20 | 20 | 20 | 20 | 20 | 20 | 20 | 20 | 20 | 20 | 20 | 20 | 20 | 20 | inhibition of growth at 10 µM (UACC-62): 20%; inhibition of growth at 10 µM (IGROV-1): 20%; inhibition of growth at 10 µM (OVCAR-3): 20%; inhibition of growth at 10 µM (OVCAR-4): 20%; inhibition of growth at 10 µM (NCI/ADR-RES): 20%; inhibition of growth at 10 µM (SK-OV-3): 20%; inhibition of growth at 10 µM (RXF 393): 20%; inhibition of growth at 10 µM (SN12C): 20%; inhibition of growth at 10 µM (TK-10): 20%; inhibition of growth at 10 µM (PC-3): 20%; inhibition of growth at 10 µM (MCF7): 20%; inhibition of growth at 10 µM (MDA-MB-231): 20%; inhibition of growth at 10 µM (Hs-578T): 20%; inhibition of growth at 10 µM (BT-549): 20%; inhibition of growth at 10 µM (T47D): 20%; inhibition of growth at 10 µM (MDA-MB-468): 20%
COc1cc2nc(-c3ccc(Cl)cc3)cc(OCCN3CCC(O)CC3)c2cc1OC | 3 | 3 | 3 | 3 | 3 | 3 | 3 | 3 | 3 | 3 | 3 | 3 | 3 | 3 | 3 | 3 | 3 | 3 | 3 | 3 | inhibition of growth at 10 µM (UACC-62): 3%; inhibition of growth at 10 µM (IGROV-1): 3%; inhibition of growth at 10 µM (OVCAR-3): 3%; inhibition of growth at 10 µM (OVCAR-4): 3%; inhibition of growth at 10 µM (NCI/ADR-RES): 3%; inhibition of growth at 10 µM (SK-OV-3): 3%; inhibition of growth at 10 µM (RXF 393): 3%; inhibition of growth at 10 µM (SN12C): 3%; inhibition of growth at 10 µM (TK-10): 3%; inhibition of growth at 10 µM (PC-3): 3%; inhibition of growth at 10 µM (MCF7): 3%; inhibition of growth at 10 µM (MDA-MB-231): 3%; inhibition of growth at 10 µM (Hs-578T): 3%; inhibition of growth at 10 µM (BT-549): 3%; inhibition of growth at 10 µM (T47D): 3%; inhibition of growth at 10 µM (MDA-MB-468): 3%
